Data on 17 compounds can be found in ChEMBL document CHEMBL4837210 (Eur J Med Chem, 2021).

SMILES strings stand for the structures.

What all share (format): functional
For test [1], the system named is Staphylococcus aureus. As to the kind of experiment: Antibacterial activity against Staphylococcus aureus assessed as inhibition of bacterial growth measured by broth microdilution method. The following applies: time 24 hrs. In short, it runs like this:
(§1)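 Broth microdilution in Mueller Hinton broth. A 0.5 McFarland suspension was diluted tenfold, giving an inoculum of 1.5 × 10⁷ cfu/mL. This was added to 2-fold serial compound dilutions from […]. Plates were incubated aerobically at 37 °C for 24 h. MIC was the lowest concentration with no visible turbidity.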
In general terms: In broth dilution the organism is exposed to a series of concentrations in liquid medium.

The test system of test [2] is Staphylococcus epidermidis. Nature of the test: Antibacterial activity against penicillin-resistant Staphylococcus epidermidis assessed as inhibition of bacterial growth measured by broth microdilution method. The settings on record: time 24 hrs.
Test [3] deals with Staphylococcus aureus. As to the kind of experiment: Antibacterial activity against methicillin-resistant Staphylococcus aureus ATCC 43300 assessed as inhibition of bacterial growth by broth microdilution method. The following applies: time 24 hrs. In short, it runs like this: (§2)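 Broth microdilution MIC. A 0.5 McFarland suspension was diluted 10-fold and added at 1.5 × 10⁷ cfu/mL to 2-fold dilutions (0.125–64) in Mueller Hinton broth. Incubated aerobically 24 h at 37 °C. MIC was the lowest concentration with no visible turbidity.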

In test [4] the test system is Streptococcus pyogenes. Nature of the test: Antibacterial activity against erythromycin-resistant Streptococcus pyogenes 2 assessed as bacterial growth inhibition incubated for 24 hrs by CLSI protocol based broth microdilution method.
The test system of test [5] is Staphylococcus aureus. As to the kind of experiment: Antibacterial activity against erythromycin-susceptible Staphylococcus aureus ATCC 25923 assessed as bacterial growth inhibition incubated for 24 hrs by CLSI protocol based broth microdilution method.
In a further test the test system is Pseudomonas aeruginosa. As to the kind of experiment: Antibacterial activity against penicillin-susceptible Pseudomonas aeruginosa ATCC27853 assessed as bacterial growth inhibition incubated for 24 hrs by CLSI protocol based broth microdilution method.
Test [6] concerns Streptococcus pyogenes. As to the kind of experiment: Antibacterial activity against erythromycin-susceptible Streptococcus pyogenes clinical isolate 1 assessed as bacterial growth inhibition incubated for 24 hrs by CLSI protocol based broth microdilution method.
In test [7] the test system is Staphylococcus aureus. Nature of the test: Antibacterial activity against penicillin-resistant Staphylococcus aureus assessed as inhibition of bacterial growth measured by broth microdilution method. The following applies: time 24 hrs. In short, it runs like this: as §2
For the next test, the system named is Bacillus pumilus. As to the kind of experiment: Antibacterial activity against penicillin-susceptible Bacillus pumilus CMCC 63202 assessed as bacterial growth inhibition by broth dilution method. The settings on record: time 24 hrs. In short, it runs like this:
as §1

The subject of another test is Escherichia coli. As to the kind of experiment: Antibacterial activity against penicillin-susceptible Escherichia coli ATCC 25922 assessed as inhibition of bacterial growth measured by broth microdilution method. The following applies: time 24 hrs. In short, it runs like this:
as §1

A further test concerns Bacillus subtilis. As to the kind of experiment: Antibacterial activity against penicillin-susceptible Bacillus subtilis ATCC 9372 assessed as bacterial growth inhibition incubated for 24 hrs by CLSI protocol based broth microdilution method.

A word on the MIC: it is the least concentration at which growth counts as inhibited. Consider `C[n+]1c2ccccc2c(-c2ccc(OC(F)(F)F)cc2)c2ccccc21.[I-]`, for which the MIC in the test with Staphylococcus aureus [1] is 2 µg/mL; in test [2], 32 µg/mL; with Staphylococcus aureus [3], 2 µg/mL; in the test with Streptococcus pyogenes [4], 4 µg/mL; in the test with Staphylococcus aureus [5], 0.5 µg/mL; in the test with Pseudomonas aeruginosa, over 64 µg/mL. Further, the MIC in the test on Streptococcus pyogenes [6] was 1 µg/mL; with Staphylococcus aureus [7], 64 µg/mL; with Bacillus pumilus, 8 µg/mL; with Escherichia coli, over 64 µg/mL; in the test on Bacillus subtilis, 4 µg/mL.

Turning to `COc1ccc(/C=C/c2c3ccccc3[n+](C)c3ccccc23)cc1OC.[I-]`, the MIC in the test on Staphylococcus aureus [1] was 8 µg/mL; in test [2], 32 µg/mL; in the test on Staphylococcus aureus [3], 16 µg/mL; in the test on Streptococcus pyogenes [4], 4 µg/mL; in the test on Staphylococcus aureus [5], 4 µg/mL; in the test with Pseudomonas aeruginosa, over 64 µg/mL. The MIC in the test on Streptococcus pyogenes [6] was 2 µg/mL; in the test on Staphylococcus aureus [7] it was 64 µg/mL; with Bacillus pumilus, 1 µg/mL; in the test on Escherichia coli, over 64 µg/mL; in the test on Bacillus subtilis, 8 µg/mL.

`COc1ccccc1/C=C/c1c2ccccc2[n+](C)c2ccccc12.[I-]`: the MIC is 1 µg/mL in the test with Staphylococcus aureus [1]; 8 µg/mL in [2]; 4 µg/mL with Staphylococcus aureus [3]; 0.5 µg/mL in the test with Streptococcus pyogenes [4]; 0.25 µg/mL with Staphylococcus aureus [5]; over 64 µg/mL in the test on Pseudomonas aeruginosa. Moreover, the MIC in the test on Streptococcus pyogenes [6] is 0.25 µg/mL; in the test on Staphylococcus aureus [7], 16 µg/mL; in the test on Bacillus pumilus it was 2 µg/mL; with Escherichia coli it was over 64 µg/mL; in the test on Bacillus subtilis, 1 µg/mL.

Consider `C[n+]1c2ccccc2c(/C=C/c2ccc(Cl)cc2)c2ccccc21.[I-]`, for which the MIC in the test on Staphylococcus aureus [1] was 2 µg/mL; in test [2] it was 2 µg/mL; in the test on Staphylococcus aureus [3], 2 µg/mL; with Streptococcus pyogenes [4] it was 1 µg/mL; with Staphylococcus aureus [5] it was 1 µg/mL; in the test with Pseudomonas aeruginosa it was over 64 µg/mL. Besides, the MIC is 1 µg/mL with Streptococcus pyogenes [6]; 4 µg/mL in the test on Staphylococcus aureus [7]; 1 µg/mL with Bacillus pumilus; over 64 µg/mL in the test with Escherichia coli; 2 µg/mL with Bacillus subtilis.

Regarding `COc1cccc(-c2c3ccccc3[n+](C)c3ccccc23)c1.[I-]`, the MIC in the test on Staphylococcus aureus [1] is 8 µg/mL; in test [2] it was over 64 µg/mL; with Staphylococcus aureus [3], over 64 µg/mL; with Streptococcus pyogenes [4], 32 µg/mL; with Staphylococcus aureus [5], 4 µg/mL; in the test on Pseudomonas aeruginosa, over 64 µg/mL. For the same compound, the MIC was 8 µg/mL in the test with Streptococcus pyogenes [6]; over 64 µg/mL in the test with Staphylococcus aureus [7]; 32 µg/mL in the test with Bacillus pumilus; over 64 µg/mL in the test on Escherichia coli; 16 µg/mL in the test on Bacillus subtilis.

With `C[n+]1c2ccccc2c(-c2ccc(C(F)(F)F)cc2)c2ccccc21.[I-]`, the MIC was 2 µg/mL with Staphylococcus aureus [1]; 32 µg/mL in test [2]; 4 µg/mL in the test on Staphylococcus aureus [3]; 2 µg/mL in the test on Streptococcus pyogenes [4]; 1 µg/mL with Staphylococcus aureus [5]; over 64 µg/mL in the test with Pseudomonas aeruginosa. Further, the MIC in the test on Streptococcus pyogenes [6] was 1 µg/mL; in the test with Staphylococcus aureus [7], 64 µg/mL; in the test with Bacillus pumilus, 16 µg/mL; in the test on Escherichia coli it was over 64 µg/mL; in the test with Bacillus subtilis, 4 µg/mL.

On to `Cc1cccc(-c2c3ccccc3[n+](C)c3ccccc23)c1.[I-]`, for which the MIC in the test with Staphylococcus aureus [1] is 4 µg/mL; in [2] it was over 64 µg/mL; with Staphylococcus aureus [3] it was 64 µg/mL; with Streptococcus pyogenes [4] it was 16 µg/mL; in the test with Staphylococcus aureus [5], 1 µg/mL; in the test with Pseudomonas aeruginosa, over 64 µg/mL. Further, the MIC was 4 µg/mL with Streptococcus pyogenes [6]; over 64 µg/mL with Staphylococcus aureus [7]; 16 µg/mL in the test with Bacillus pumilus; over 64 µg/mL in the test with Escherichia coli; 8 µg/mL with Bacillus subtilis.

`C[n+]1c2ccccc2c(/C=C/c2ccc(F)cc2)c2ccccc21.[I-]`: the MIC was 2 µg/mL in the test on Staphylococcus aureus [1]; 8 µg/mL in test [2]; 8 µg/mL with Staphylococcus aureus [3]; 0.5 µg/mL in the test with Streptococcus pyogenes [4]; 1 µg/mL in the test on Staphylococcus aureus [5]; over 64 µg/mL with Pseudomonas aeruginosa. In addition, the MIC is 0.5 µg/mL with Streptococcus pyogenes [6]; 16 µg/mL with Staphylococcus aureus [7]; 2 µg/mL in the test with Bacillus pumilus; over 64 µg/mL in the test on Escherichia coli; 2 µg/mL with Bacillus subtilis.

`Cc1ccc(-c2c3ccccc3[n+](C)c3ccccc23)cc1.[I-]`: the MIC with Staphylococcus aureus [1] was 4 µg/mL; in test [2], 64 µg/mL; in the test with Staphylococcus aureus [3] it was 64 µg/mL; in the test on Streptococcus pyogenes [4], 16 µg/mL; with Staphylococcus aureus [5], 1 µg/mL; with Pseudomonas aeruginosa it was over 64 µg/mL. The MIC in the test on Streptococcus pyogenes [6] is 4 µg/mL; in the test on Staphylococcus aureus [7], over 64 µg/mL; in the test on Bacillus pumilus it was 8 µg/mL; with Escherichia coli it was over 64 µg/mL; in the test with Bacillus subtilis, 4 µg/mL.

For the compound `CCCOc1ccc(C#Cc2c3ccccc3[n+](C)c3ccccc23)cc1.[I-]`, the MIC is 4 µg/mL with Staphylococcus aureus [1]; 8 µg/mL in test [2]; 4 µg/mL with Staphylococcus aureus [3]; 16 µg/mL with Streptococcus pyogenes [4]; 4 µg/mL with Staphylococcus aureus [5]; over 64 µg/mL with Pseudomonas aeruginosa. The MIC with Streptococcus pyogenes [6] is 16 µg/mL; in the test with Staphylococcus aureus [7], 16 µg/mL; in the test on Bacillus pumilus it was 4 µg/mL; with Escherichia coli it was over 64 µg/mL; in the test on Bacillus subtilis it was 4 µg/mL.

In the case of `C[n+]1c2ccccc2c(C#Cc2ccccc2)c2ccccc21.[I-]`, the MIC was 2 µg/mL with Staphylococcus aureus [1]; 4 µg/mL in test [2]; 2 µg/mL with Staphylococcus aureus [3]; 8 µg/mL in the test on Streptococcus pyogenes [4]; 2 µg/mL with Staphylococcus aureus [5]; over 64 µg/mL with Pseudomonas aeruginosa. In addition, the MIC with Streptococcus pyogenes [6] is 4 µg/mL; in the test on Staphylococcus aureus [7] it was 4 µg/mL; with Bacillus pumilus, 8 µg/mL; in the test with Escherichia coli, over 64 µg/mL; with Bacillus subtilis, 2 µg/mL.

In the case of `CCCCCCNc1c2ccccc2[n+](C)c2ccccc12.[Cl-]`, the MIC with Staphylococcus aureus [1] was 64 µg/mL; in [2] it was 64 µg/mL; in the test on Staphylococcus aureus [3] it was 64 µg/mL; in the test with Streptococcus pyogenes [4] it was 32 µg/mL; in the test with Staphylococcus aureus [5] it was 64 µg/mL; in the test with Pseudomonas aeruginosa, over 64 µg/mL. Also, the minimal inhibitory concentration (MIC) is 32 µg/mL with Streptococcus pyogenes [6]; 64 µg/mL in the test with Staphylococcus aureus [7]; 64 µg/mL in the test with Bacillus pumilus; over 64 µg/mL in the test on Escherichia coli; 64 µg/mL in the test with Bacillus subtilis.

As for `C[n+]1c2ccccc2c(-c2ccccc2)c2ccccc21.[I-]`, the MIC in the test on Staphylococcus aureus [1] was 8 µg/mL; in test [2], over 64 µg/mL; with Staphylococcus aureus [3], over 64 µg/mL; with Streptococcus pyogenes [4] it was 32 µg/mL; with Staphylococcus aureus [5] it was 2 µg/mL; with Pseudomonas aeruginosa it was over 64 µg/mL. For the same compound, the MIC in the test with Streptococcus pyogenes [6] was 8 µg/mL; in the test with Staphylococcus aureus [7], over 64 µg/mL; in the test with Bacillus pumilus, 32 µg/mL; in the test with Escherichia coli it was over 64 µg/mL; in the test with Bacillus subtilis, 16 µg/mL.

Regarding `C[n+]1c2ccccc2c(-c2cccc([N+](=O)[O-])c2)c2ccccc21.[I-]`, the MIC with Staphylococcus aureus [1] is 32 µg/mL; in test [2], over 64 µg/mL; in the test on Staphylococcus aureus [3], 64 µg/mL; in the test with Streptococcus pyogenes [4], 64 µg/mL; with Staphylococcus aureus [5], 16 µg/mL; in the test on Pseudomonas aeruginosa, over 64 µg/mL. Further, the MIC with Streptococcus pyogenes [6] is 16 µg/mL; with Staphylococcus aureus [7], over 64 µg/mL; in the test on Bacillus pumilus it was over 64 µg/mL; in the test on Escherichia coli it was over 64 µg/mL; with Bacillus subtilis, 64 µg/mL.

Take `C[n+]1c2ccccc2c(Nc2ccncn2)c2ccccc21.[Cl-]`: the MIC was 32 µg/mL in the test on Staphylococcus aureus [1]; over 64 µg/mL in [2]; 32 µg/mL in the test with Staphylococcus aureus [3]; over 64 µg/mL in the test with Streptococcus pyogenes [4]; 16 µg/mL in the test with Staphylococcus aureus [5]; over 64 µg/mL in the test on Pseudomonas aeruginosa. For the same compound, the MIC was over 64 µg/mL with Streptococcus pyogenes [6]; over 64 µg/mL with Staphylococcus aureus [7]; 64 µg/mL with Bacillus pumilus; over 64 µg/mL with Escherichia coli; 16 µg/mL in the test on Bacillus subtilis.

Turning to `COc1ccccc1C#Cc1c2ccccc2[n+](C)c2ccccc12.[I-]`, the MIC with Staphylococcus aureus [1] is 4 µg/mL; in test [2], 16 µg/mL; with Staphylococcus aureus [3] it was 8 µg/mL; in the test with Streptococcus pyogenes [4] it was 16 µg/mL; with Staphylococcus aureus [5] it was 8 µg/mL; with Pseudomonas aeruginosa it was over 64 µg/mL. The MIC in the test with Streptococcus pyogenes [6] was 16 µg/mL; with Staphylococcus aureus [7] it was 16 µg/mL; with Bacillus pumilus it was 2 µg/mL; in the test with Escherichia coli it was over 64 µg/mL; in the test with Bacillus subtilis, 8 µg/mL.

As to `C[n+]1c2ccccc2c(/C=C/c2ccc(Br)cc2)c2ccccc21.[I-]`, the MIC is 1 µg/mL with Staphylococcus aureus [1]; 2 µg/mL in [2]; 2 µg/mL in the test on Staphylococcus aureus [3]; 0.5 µg/mL with Streptococcus pyogenes [4]; 0.5 µg/mL in the test on Staphylococcus aureus [5]; over 64 µg/mL with Pseudomonas aeruginosa. In addition, the MIC in the test on Streptococcus pyogenes [6] was found to be 0.25 µg/mL; in the test with Staphylococcus aureus [7], 4 µg/mL; with Bacillus pumilus, 1 µg/mL; in the test on Escherichia coli, 64 µg/mL; in the test on Bacillus subtilis, 1 µg/mL.
